The record followed here is ChEMBL document CHEMBL1145287, “Docking and 3-D QSAR studies on indolyl aryl sulfones. Binding mode exploration at the HIV-1 reverse transcriptase non-nucleoside binding site and design of highly active N-(2-hydroxyethyl)carboxamide and N-(2-hydroxyethyl)carbohydrazide derivatives” (J Med Chem, 2005).

For the first assay, the system named is C8166. Put plainly: Concentration required to reduce the amount of p24 by 90% in C8166 cells infected with an efavirenz-resistant strain EFVR. To be noted: Homo sapiens. In kind it is functional. In short, it runs like this:
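C8166 cells (1 × 10⁴/well) with serial compound dilutions (200 mM DMSO stock diluted in medium), infected with K103R/V179D/P225H virus selected from IIIB by passage in C8166 cells with efavirenz up to 2 μM (stock 3.0 × 10⁵ CCID₅₀/mL); 37 °C incubation; p24 measured by immunoenzymatic kit; value = concentration giving 90% p24 reduction.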
The EC90 is the point of the concentration-response curve where the effect stands at 90%. Low values mean greater potency, high ones weaker potency. For the compound `NC(=O)c1[nH]c2ccc(Cl)cc2c1S(=O)(=O)c1ccccc1` [L-737126], the EC90 turned out to be 900 nM.

Another assay concerns MT4. Put plainly: Concentration required to achieve 50% protection of infected MT-4 cells from Y181C-HIV-1 strain. In kind it is functional, cell-based. To be noted: Homo sapiens. In a few lines:
(§1)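 MT-4 cells (1 × 10⁴/well, RPMI 1640 + 10% FCS) exposed to serial compound dilutions (200 mM DMSO stock diluted in medium), infected with enough virus to give full cytopathicity by day 4; wt IIIB from H9/IIIB supernatant, Y181C and K103N–Y181C from NNRTI-selected passages.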
As usually defined, the EC50 is the concentration that produces a half-maximal response. `NC(=O)c1[nH]c2ccc(Cl)cc2c1S(=O)(=O)c1ccccc1` [L-737126] yielded an EC50 of 20 nM.

In another assay the test system is MT4. As to the kind of experiment: Concentration required for 50% protection of infected MT-4 cells from wtIIIB-HIV-1-induced cytopathogenicity was determined by the MTT method. In kind it is functional, cell-based. The note with it: Homo sapiens. In short, it runs like this: (§2)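 MT-4 cells (1 × 10⁴/well, RPMI 1640 with 10% FCS, 37 °C, 5% CO₂) were infected with HIV-1 IIIB (H9/IIIB supernatant) at an inoculum causing complete cytopathicity by day 4, across graded compound concentrations. Viability was read by MTT, with cytotoxicity run in parallel on mock-infected cells. Concentration giving 50% protection reported as the mean of three experiments.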
For orientation: Protection from cytopathic effect is a common read-out in antiviral testing.
Take `O=[N+]([O-])c1cc(Cl)ccc1S(=O)(=O)n1ccc2ccccc21`: it took 15800 nM to reach a half-maximal effect (EC50).
Same read-out and setting: to `Cc1cccc(S(=O)(=O)c2c(C(=O)NNCCO)[nH]c3ccc(Cl)cc23)c1` belongs 10 nM; to `O=[N+]([O-])c1ccc(Cl)c(S(=O)(=O)n2ccc3ccccc32)c1`, 6030 nM; to `Nc1cc(Cl)ccc1S(=O)(=O)n1ccc2ccccc21`, 74100 nM.
The same measure, in the same setting: under `Cc1ccc(Sc2c(C(=O)NNCCO)[nH]c3ccc(Cl)cc23)c(C)c1` stands 2290 nM; under `O=[N+]([O-])c1ccc(Cl)cc1S(=O)(=O)n1ccc2ccccc21`, 3980 nM.
Still for that read-out and setting: under `O=C(NCCO)c1[nH]c2ccc(Cl)cc2c1Sc1ccccc1` stands 129 nM; under `Cc1ccc(S(=O)(=O)c2c(C(=O)NCCO)[nH]c3ccc(Cl)cc23)c(C)c1`, 10 nM.

In a further assay the test system is C8166. Put plainly: Concentration required to reduce the amount of p24 by 90% in wtIIIB-HIV-1-infected C8166 cells. The note with it: Homo sapiens. The assay is classed as functional. In a few lines: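 Acute infection of C8166 cells (1 × 10⁴/well, RPMI 1640 with 10% FCS, 37 °C, 5% CO₂) by HIV-1 IIIB from persistently infected H9/IIIB supernatant, with a virus inoculum sized to cause complete cytopathicity at day 4, in the presence of serially diluted compound (DMSO stock diluted in medium). p24 antigen was measured by immunoenzymatic kit. Concentration giving 90% reduction of p24 reported.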
Consider `NC(=O)c1[nH]c2ccc(Cl)cc2c1S(=O)(=O)c1ccccc1` [L-737126], for which it took 0.7 nM to reach the 90% level (EC90).

Another assay concerns MT4. Put plainly: Protection of infected MT-4 cells from wtIIIB-HIV-1-induced cytopathogenicity. The assay is classed as functional, cell-based. To be noted: Homo sapiens. In a few lines:
as §2
As to `Cc1ccccc1S(=O)(=O)c1c(C(N)=O)[nH]c2ccc(Cl)cc12`, the response was half-maximal at 1 nM (EC50).
In turn, `NNC(=O)c1[nH]c2ccc(Cl)cc2c1S(=O)(=O)c1ccc(Cl)cc1` displayed an EC50 of 190 nM. Compared with the last compound, the EC50 is about 190-fold higher.
Same read-out and setting: under `NC(=O)c1[nH]c2ccc(Cl)cc2c1Sc1cc(Cl)ccc1N` stands 1600 nM.
On the same count and under the same terms, under `CCOC(=O)C(=O)c1cc2ccccc2n1S(=O)(=O)c1ccc(Cl)cc1` stands greater than 100000 nM.
The same measure, in the same setting: under `CCOC(=O)C(=O)c1cc2cc(Cl)ccc2n1S(=O)(=O)c1ccc(C)cc1` stands greater than 200000 nM.
`NC(=O)c1[nH]c2ccccc2c1S(=O)(=O)c1cc(Cl)ccc1N`: the 50% effective concentration (EC50) is 300 nM.
As for `NC(=O)c1[nH]c2ccccc2c1S(=O)(=O)c1ccccc1`, the EC50 amounted to 180 nM.
`NNC(=O)c1[nH]c2ccc(Cl)cc2c1Sc1ccccc1` showed an EC50 of 550 nM.
The same measure, in the same setting: under `CCOC(=O)C(=O)c1cc2ccccc2n1S(=O)(=O)c1cc(Cl)ccc1N` stands 1800 nM; under `NNC(=O)c1[nH]c2ccc(Cl)cc2c1S(=O)(=O)c1ccc(F)cc1`, 320 nM; under `Cc1ccc(S(=O)(=O)c2c(C(N)=O)[nH]c3ccc(Cl)cc23)c(C)c1`, 4 nM.
`O=Cc1cc2ccccc2n1S(=O)(=O)c1ccccc1` yielded an EC50 greater than 150000 nM.
Still for that read-out and setting: to `CCOC(=O)c1c(C=O)n(S(=O)(=O)c2ccccc2)c2ccccc12` belongs greater than 32000 nM; to `Cc1cc(C)cc(S(=O)(=O)c2c(C(=O)NN)[nH]c3ccc(Cl)cc23)c1`, 130 nM.
On the same count and under the same terms, to `CC(C)c1ccc(Sc2c(C(N)=O)[nH]c3ccc(Cl)cc23)cc1` belongs 1900 nM; to `NNC(=O)c1[nH]c2ccc(Cl)cc2c1S(=O)(=O)c1ccccc1`, 10 nM; to `CCOC(=O)c1[nH]c2ccccc2c1Sc1ccccc1N`, greater than 200000 nM.
Regarding `CC(C)(C)c1ccc(Sc2c(C(N)=O)[nH]c3ccc(Cl)cc23)cc1`, the EC50 was found to be 8000 nM.
On the same count and under the same terms, under `NC(=O)c1[nH]c2ccccc2c1Sc1ccccc1` stands 1400 nM; under `NC(=O)C(=O)c1cc2cc(Cl)ccc2n1S(=O)(=O)c1ccccc1`, 66600 nM; under `CCOC(=O)C(=O)c1cc2cc(Cl)ccc2n1S(=O)(=O)c1cc(Cl)ccc1[N+](=O)[O-]`, greater than 31000 nM.
On the same count and under the same terms, to `NC(=O)c1[nH]c2ccc(Cl)cc2c1S(=O)(=O)c1ccccc1` [L-737126] belongs 1 nM; to `CCOC(=O)C(=O)c1cc2ccccc2n1S(=O)(=O)c1cc(Cl)ccc1[N+](=O)[O-]`, greater than 100000 nM; to `Cc1ccc(S(=O)(=O)c2c(C(N)=O)[nH]c3ccc(Cl)cc23)cc1`, 3 nM.
`CCOC(=O)C(=O)c1cc2cc(Cl)ccc2n1S(=O)(=O)c1ccccc1` registered a concentration for a half-maximal effect (EC50) greater than 200000 nM.
On the same count and under the same terms, under `NNC(=O)c1[nH]c2ccccc2c1S(=O)(=O)c1ccccc1` stands 530 nM; under `CCOC(=O)C(=O)c1cc2cc(Cl)ccc2n1S(=O)(=O)c1cc(Cl)ccc1N`, 8300 nM; under `CCOC(=O)c1[nH]c2ccccc2c1Sc1ccccc1`, 1400 nM.
Still for that read-out and setting: under `CCOC(=O)C(=O)c1cc2ccccc2n1S(=O)(=O)c1ccccc1[N+](=O)[O-]` stands 1800 nM; under `NC(=O)c1[nH]c2ccc(Cl)cc2c1S(=O)(=O)c1ccc(Cl)cc1`, 11 nM; under `NC(=O)c1[nH]c2ccc(Cl)cc2c1Sc1ccc(F)cc1`, 1400 nM.
Still for that read-out and setting: under `CC(C)c1ccc(S(=O)(=O)c2c(C(N)=O)[nH]c3ccc(Cl)cc23)cc1` stands 80 nM.
On to `Cc1ccc(Sc2c(C(=O)NN)[nH]c3ccc(Cl)cc23)cc1`, for which the concentration giving a half-maximal response (EC50) stood at 1500 nM. Compared with the last compound, the EC50 is about 19-fold higher.
On to `NC(=O)c1c(C=O)n(S(=O)(=O)c2ccccc2)c2ccc(Cl)cc12`, for which the EC50 was no less than 200000 nM.
As for `CC(C)OC(=O)c1c(C=O)n(S(=O)(=O)c2ccccc2)c2ccc(Cl)cc12`, the EC50 was greater than 200000 nM.
On the same count and under the same terms, to `NNC(=O)c1[nH]c2ccc(Cl)cc2c1Sc1ccc(Cl)cc1` belongs 10000 nM.
As for `CCOC(=O)c1c(C=O)n(S(=O)(=O)c2ccccc2)c2ccc(Cl)cc12`, the EC50 is greater than 42000 nM.
Same read-out and setting: under `NC(=O)c1[nH]c2ccc(Cl)cc2c1S(=O)(=O)c1cc(Cl)ccc1N` stands 40 nM; under `O=Cc1cc2cc(Cl)ccc2n1S(=O)(=O)c1ccccc1`, greater than 75000 nM.
On the same count and under the same terms, to `NNC(=O)c1[nH]c2ccc(Cl)cc2c1S(=O)(=O)c1cc(Cl)ccc1N` belongs 300 nM.
The same measure, in the same setting: under `NNC(=O)c1[nH]c2ccc(Cl)cc2c1Sc1cc(Cl)ccc1N` stands greater than 13000 nM; under `NC(=O)c1[nH]c2ccc(Cl)cc2c1S(=O)(=O)c1ccc(F)cc1`, 14 nM.
Compound `NC(=O)c1[nH]c2ccc(Cl)cc2c1Sc1c(Cl)cccc1Cl` registered a 50% effective concentration (EC50) of 1200 nM.
The same measure, in the same setting: to `NNC(=O)c1[nH]c2ccc(Cl)cc2c1Sc1ccc(F)cc1` belongs 5000 nM; to `NC(=O)c1[nH]c2ccc(Cl)cc2c1Sc1ccccc1`, 20 nM.
Still for that read-out and setting: to `CC(=O)c1ccc2[nH]c(C(N)=O)c(S(=O)(=O)c3cc(C)cc(C)c3)c2c1` belongs 15 nM; to `CCOC(=O)c1[nH]c2ccccc2c1S(=O)(=O)c1ccccc1`, 3700 nM; to `NC(=O)c1c(C=O)n(S(=O)(=O)c2ccccc2)c2ccccc12`, greater than 32000 nM.
On the same count and under the same terms, under `CCOC(=O)c1[nH]c2ccc(Cl)cc2c1Sc1ccccc1N` stands 2300 nM; under `Cc1cc(C)cc(S(=O)(=O)c2c(C(N)=O)[nH]c3ccc(C(C)O)cc23)c1` (configuration not stated), 25 nM.
`NC(=O)C(=O)c1cc2ccccc2n1S(=O)(=O)c1ccccc1` came in with an EC50 of 15000 nM.
`Cc1ccc(Sc2c(C(N)=O)[nH]c3ccc(Cl)cc23)cc1` registered an EC50 greater than 450 nM.
The same measure, in the same setting: under `NC(=O)c1[nH]c2ccccc2c1Sc1cc(Cl)ccc1N` stands 9000 nM; under `NNC(=O)C(=O)c1cc2ccccc2n1S(=O)(=O)c1ccccc1`, greater than 200000 nM.
The same measure, in the same setting: to `CCOC(=O)c1[nH]c2ccc(Cl)cc2c1S(=O)(=O)c1cc(Cl)ccc1N` belongs 1900 nM; to `CCOC(=O)c1[nH]c2ccccc2c1S(=O)(=O)c1cc(Cl)ccc1N`, 2500 nM.
The same measure, in the same setting: to `Cc1cc(C)cc(S(=O)(=O)c2c(C(N)=O)[nH]c3ccc(Cl)cc23)c1` belongs 4 nM.
Compound `NC(=O)c1[nH]c2ccc(Cl)cc2c1S(=O)(=O)c1c(Cl)cccc1Cl` gave an EC50 of 100 nM.
Still for that read-out and setting: under `Cc1cc(C)cc(Sc2c(C(N)=O)[nH]c3ccc(Cl)cc23)c1` stands 6 nM; under `Cc1cccc(S(=O)(=O)c2c(C(N)=O)[nH]c3ccc(Cl)cc23)c1`, 1 nM; under `Cc1cc(C)cc(S(=O)(=O)c2c(C(N)=O)[nH]c3ccc(Br)cc23)c1`, 2 nM.
Same read-out and setting: to `NC(=O)c1[nH]c2ccc(Cl)cc2c1Sc1ccc(Cl)cc1` belongs 3100 nM; to `Cc1ccc(S(=O)(=O)c2c(C(=O)NN)[nH]c3ccc(Cl)cc23)cc1`, 50 nM.
In turn, `CC(C)OC(=O)c1c(C=O)n(S(=O)(=O)c2ccccc2)c2ccccc12` displayed an EC50 greater than 54000 nM.
For the compound `CC(C)(C)c1ccc(S(=O)(=O)c2c(C(N)=O)[nH]c3ccc(Cl)cc23)cc1`, the EC50 came out at 130 nM.
`CCOC(=O)c1[nH]c2ccc(Cl)cc2c1Sc1cc(Cl)ccc1N` yielded an EC50 of 2500 nM. Compared with the last compound, the EC50 is about 19-fold higher.
For the compound `CCOC(=O)c1[nH]c2ccccc2c1Sc1cc(Cl)ccc1N`, the EC50 is no less than 200000 nM.
In the case of `CCOC(=O)C(=O)c1cc2cc(Cl)ccc2n1S(=O)(=O)c1ccc(Cl)cc1`, the EC50 was greater than 200000 nM.
Still for that read-out and setting: to `Cc1ccccc1Sc1c(C(N)=O)[nH]c2ccc(Cl)cc12` belongs 300 nM; to `CCOC(=O)c1[nH]c2ccc(Cl)cc2c1S(=O)(=O)c1ccccc1N`, greater than 200000 nM.

The next assay concerns MT4. As to the kind of experiment: Concentration required to achieve 50% protection of infected MT-4 cells from K103N-Y181C. The assay is classed as functional, cell-based. The note with it: Homo sapiens. In a few lines:
as §1
On to `NC(=O)c1[nH]c2ccc(Cl)cc2c1S(=O)(=O)c1ccccc1` [L-737126], for which the EC50 is 8000 nM.
